Measurements: ChEMBL document CHEMBL1121923, “N2- and C-7 substituted actinomycin D analogues: synthesis, DNA-binding affinity, and biochemical and biological properties. Structure-activity relationship” (J Med Chem, 1981)
Values after ≈ are worked out from the molar mass of the structure shown.

Tests used:
[1] = tested on: Calf thymus DNA; test: Apparent number of binding sites per base pairs in DNA; Not measurable; assay type: nucleic-acid assay; details: Bos taurus
Method in brief: (§1)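 Calf thymus DNA; spectral titration; binding isotherms in 0.01 M phosphate buffer, pH 7.0, 20 °C; Kapp (per base pair) and Bapp (drug binding sites per base pair) taken from Scatchard plot.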

[2] = tested on: Calf thymus DNA; test: Apparent binding constant against calf thymus DNA-drug complex; Not measurable; assay type: nucleic-acid assay; details: Bos taurus; method in brief: as §1
[3] = tested on: P388; test: Concentration required for 50% inhibition of incorporation of labeled uridine by P388 cells for the synthesis of RNA (in vitro); e indicates values are high and variable; assay type: functional, cell-based; details: Mus musculus
[4] = tested on: P388; test: Concentration required for 50% inhibition of incorporation of labeled thymidine by p388 cells for synthesis of DNA (in vitro); e indicates values are high and variable; assay type: functional, cell-based; details: Mus musculus
[5] = tested on: CCRF-CEM; test: In vitro antitumor activity against human lymphoblastic leukemia cells.; assay type: functional; details: for IC50: read-out: ID50 (the source's name)
Method in brief: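 Human lymphoblastic leukemia CCRF-CEM cells grown in suspension culture; growth inhibition in vitro; ID50 (ng/mL) reported as the 50% inhibitory dose.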

[6] = tested on: P388; test: Percent of increased life span of P388 cells implanted CDF1 male mice; assay type: functional
Method in brief: (§2)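 CDF1 male mice, groups of seven, given 10^6 P388 cells ip on day 0; drug ip in 5% DMSO–saline on days 1, 5 and 9; controls received vehicle; range of doses tested, optimal nontoxic dose listed; median survival time; %ILS = (treated − control)/control × 100; average of two or more experiments.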

[7] = tested on: P388; test: Median survival time of the P388 cells implanted CDF1 male mice in vivo; assay type: functional; method in brief: as §2
[8] = tested on: P388; test: Optimal dose for antitumor activity was measured in P388 cells of CDF1 male mice in vivo; assay type: functional; details: Mus musculus; method in brief: as §2
[9] = tested on: P388; test: Optimal dose for antitumor activity was measured in P388 cells of CDF1 male mice in vivo; Highest dose tested; assay type: functional, Mus musculus; method in brief: as §2
[10] = tested on: P388; test: Concentration required for 50% inhibition of incorporation of labeled uridine by P388 cells for the synthesis of RNA (in vitro); Not determined because of lack of DNA binding; assay type: functional, cell-based; details: Mus musculus
[11] = tested on: P388; test: Concentration required for 50% inhibition of incorporation of labeled thymidine by p388 cells for synthesis of DNA (in vitro); Not determined because of lack of DNA binding; assay type: functional, cell-based; details: Mus musculus
[12] = tested on: Calf thymus DNA; test: Apparent binding constant calf thymus DNA-drug complex; assay type: nucleic-acid assay; details: Bos taurus; method in brief: as §1
[13] = tested on: P388; test: Concentration required for 50% inhibition of incorporation of labeled uridine by P388 cells for the synthesis of RNA (in vitro); assay type: functional; details: Mus musculus, read-out: ED50 (the source's name)
[14] = tested on: P388; test: Concentration required for 50% inhibition of incorporation of labeled thymidine by p388 cells for synthesis of DNA (in vitro); assay type: functional; details: Mus musculus, read-out: ED50 (the source's name)

Row | Compound | Bapp [1] | K app [2] | ED50 [3] | ED50 [4] | IC50 [5] | ILS [6] | Highest dose tested [9] | MST [7] | further results
1 | Cc1c2oc3c(C)c(OC(=O)c4ccccc4)cc(C(=O)N[C@@H]4C(=O)N[C@H](C(C)C)C(=O)N5CCC[C@@H]5C(=O)N(C)CC(=O)N(C)[C@@H](C(C)C)C(=O)O[C@@H]4C)c3nc-2c(C(=O)N[C@H]2C(=O)N[C@@H](C(C)C)C(=O)N3CCC[C@H]3C(=O)N(C)CC(=O)N(C)[C@H](C(C)C)C(=O)O[C@H]2C)c(N)c1=O | Not measurable | Not measurable | High and variable values | High and variable values |  |  |  |  | 
2 | Cc1c2oc3c(C)c(OC(=O)Cc4ccc(Cl)c(Cl)c4)cc(C(=O)N[C@@H]4C(=O)N[C@H](C(C)C)C(=O)N5CCC[C@@H]5C(=O)N(C)CC(=O)N(C)[C@@H](C(C)C)C(=O)O[C@@H]4C)c3nc-2c(C(=O)N[C@H]2C(=O)N[C@@H](C(C)C)C(=O)N3CCC[C@H]3C(=O)N(C)CC(=O)N(C)[C@H](C(C)C)C(=O)O[C@H]2C)c(N)c1=O | Not measurable | Not measurable | High and variable values | High and variable values |  |  |  |  | ID50 [5]: 0.65 µg/mL (≈ 0.446 µM); ILS ([6]; Mus musculus): 100%; MST ([7]; Mus musculus): 21 days; Optimal dose [8]: 0.5 mg/kg
3 | CCCCCNc1c(C(=O)N[C@@H]2C(=O)N[C@H](C(C)C)C(=O)N3CCC[C@H]3C(=O)N(C)CC(=O)N(C)[C@@H](C(C)C)C(=O)O[C@@H]2C)c2nc3c(C(=O)N[C@@H]4C(=O)N[C@H](C(C)C)C(=O)N5CCC[C@H]5C(=O)N(C)CC(=O)N(C)[C@@H](C(C)C)C(=O)O[C@@H]4C)ccc(C)c3oc-2c(C)c1=O |  |  |  |  | 1.6 µg/mL (≈ 1.21 µM) | 18% | 1.15 mg/kg | 13 days | 
4 | CCCCCCCOc1cc(C(=O)N[C@@H]2C(=O)N[C@H](C(C)C)C(=O)N3CCC[C@H]3C(=O)N(C)CC(=O)N(C)[C@@H](C(C)C)C(=O)O[C@@H]2C)c2nc3c(C(=O)N[C@@H]4C(=O)N[C@H](C(C)C)C(=O)N5CCC[C@H]5C(=O)N(C)CC(=O)N(C)[C@@H](C(C)C)C(=O)O[C@@H]4C)c(N)c(=O)c(C)c-3oc2c1C |  |  |  |  | 3 µg/mL (≈ 2.19 µM) | 24% | 0.9 mg/kg | 13 days | 
5 | CCCCCCCCCNc1c(C(=O)N[C@H]2C(=O)N[C@@H](C(C)C)C(=O)N3CCC[C@H]3C(=O)N(C)CC(=O)N(C)[C@H](C(C)C)C(=O)O[C@H]2C)c2nc3c(C(=O)N[C@@H]4C(=O)N[C@H](C(C)C)C(=O)N5CCC[C@@H]5C(=O)N(C)CC(=O)N(C)[C@@H](C(C)C)C(=O)O[C@@H]4C)ccc(C)c3oc-2c(C)c1=O |  |  |  |  |  |  |  |  | ED50 [10]: Not measurable; ED50 [11]: Not measurable
6 | Cc1c2oc3c(C)c(OCc4ccc([N+](=O)[O-])cc4)cc(C(=O)N[C@@H]4C(=O)N[C@H](C(C)C)C(=O)N5CCC[C@@H]5C(=O)N(C)CC(=O)N(C)[C@@H](C(C)C)C(=O)O[C@@H]4C)c3nc-2c(C(=O)N[C@H]2C(=O)N[C@@H](C(C)C)C(=O)N3CCC[C@H]3C(=O)N(C)CC(=O)N(C)[C@H](C(C)C)C(=O)O[C@H]2C)c(N)c1=O | Not measurable |  | High and variable values | High and variable values |  |  |  |  | K app [12]: 100000 M⁻¹
7 | CCCCCCOc1cc(C(=O)N[C@@H]2C(=O)N[C@H](C(C)C)C(=O)N3CCC[C@@H]3C(=O)N(C)CC(=O)N(C)[C@@H](C(C)C)C(=O)O[C@@H]2C)c2nc3c(C(=O)N[C@H]4C(=O)N[C@@H](C(C)C)C(=O)N5CCC[C@H]5C(=O)N(C)CC(=O)N(C)[C@H](C(C)C)C(=O)O[C@H]4C)c(N)c(=O)c(C)c-3oc2c1C | Not measurable | Not measurable | High and variable values | High and variable values |  |  |  |  | 
8 | CCCCCNc1c(C(=O)N[C@H]2C(=O)N[C@@H](C(C)C)C(=O)N3CCC[C@H]3C(=O)N(C)CC(=O)N(C)[C@H](C(C)C)C(=O)O[C@H]2C)c2nc3c(C(=O)N[C@@H]4C(=O)N[C@H](C(C)C)C(=O)N5CCC[C@@H]5C(=O)N(C)CC(=O)N(C)[C@@H](C(C)C)C(=O)O[C@@H]4C)ccc(C)c3oc-2c(C)c1=O |  |  |  |  |  |  |  |  | ED50 [10]: Not measurable; ED50 [11]: Not measurable
9 | Cc1c2oc3c(C)c(OC(=O)C45CC6CC(CC(C6)C4)C5)cc(C(=O)N[C@@H]4C(=O)N[C@H](C(C)C)C(=O)N5CCC[C@@H]5C(=O)N(C)CC(=O)N(C)[C@@H](C(C)C)C(=O)O[C@@H]4C)c3nc-2c(C(=O)N[C@H]2C(=O)N[C@@H](C(C)C)C(=O)N3CCC[C@H]3C(=O)N(C)CC(=O)N(C)[C@H](C(C)C)C(=O)O[C@H]2C)c(N)c1=O | Not measurable | Not measurable |  |  |  |  |  |  | 
10 | CCCCCCCCCCCNc1c(C(=O)N[C@@H]2C(=O)N[C@H](C(C)C)C(=O)N3CCC[C@H]3C(=O)N(C)CC(=O)N(C)[C@@H](C(C)C)C(=O)O[C@@H]2C)c2nc3c(C(=O)N[C@@H]4C(=O)N[C@H](C(C)C)C(=O)N5CCC[C@H]5C(=O)N(C)CC(=O)N(C)[C@@H](C(C)C)C(=O)O[C@@H]4C)ccc(C)c3oc-2c(C)c1=O |  |  |  |  | > 15 µg/mL |  | 1.15 mg/kg | 10 days | 
11 | Cc1c2oc3c(C)ccc(C(=O)N[C@@H]4C(=O)N[C@H](C(C)C)C(=O)N5CCC[C@H]5C(=O)N(C)CC(=O)N(C)[C@@H](C(C)C)C(=O)O[C@@H]4C)c3nc-2c(C(=O)N[C@@H]2C(=O)N[C@H](C(C)C)C(=O)N3CCC[C@H]3C(=O)N(C)CC(=O)N(C)[C@@H](C(C)C)C(=O)O[C@@H]2C)c(NCCCCCN)c1=O |  |  |  |  | 0.85 µg/mL (≈ 0.634 µM) | 64% | 1.8 mg/kg | 18 days | EC50 [13]: 460 nM; EC50 [14]: > 4600 nM
12 | CCCCCCOc1cc(C(=O)N[C@@H]2C(=O)N[C@H](C(C)C)C(=O)N3CCC[C@H]3C(=O)N(C)CC(=O)N(C)[C@@H](C(C)C)C(=O)O[C@@H]2C)c2nc3c(C(=O)N[C@@H]4C(=O)N[C@H](C(C)C)C(=O)N5CCC[C@H]5C(=O)N(C)CC(=O)N(C)[C@@H](C(C)C)C(=O)O[C@@H]4C)c(N)c(=O)c(C)c-3oc2c1C |  |  |  |  | 2.5 µg/mL (≈ 1.84 µM) | 24% | 0.9 mg/kg | 13 days | 
13 | CCCCCCNc1c(C(=O)N[C@@H]2C(=O)N[C@H](C(C)C)C(=O)N3CCC[C@H]3C(=O)N(C)CC(=O)N(C)[C@@H](C(C)C)C(=O)O[C@@H]2C)c2nc3c(C(=O)N[C@@H]4C(=O)N[C@H](C(C)C)C(=O)N5CCC[C@H]5C(=O)N(C)CC(=O)N(C)[C@@H](C(C)C)C(=O)O[C@@H]4C)ccc(C)c3oc-2c(C)c1=O |  |  |  |  | 3 µg/mL (≈ 2.24 µM) | 0% | 1.2 mg/kg | 11 days | 
14 | CCCCCCCCCNc1c(C(=O)N[C@@H]2C(=O)N[C@H](C(C)C)C(=O)N3CCC[C@H]3C(=O)N(C)CC(=O)N(C)[C@@H](C(C)C)C(=O)O[C@@H]2C)c2nc3c(C(=O)N[C@@H]4C(=O)N[C@H](C(C)C)C(=O)N5CCC[C@H]5C(=O)N(C)CC(=O)N(C)[C@@H](C(C)C)C(=O)O[C@@H]4C)ccc(C)c3oc-2c(C)c1=O |  |  |  |  | 11 µg/mL (≈ 7.96 µM) |  | 1.8 mg/kg | 10 days | 
15 | CCCCCCCOc1cc(C(=O)N[C@@H]2C(=O)N[C@H](C(C)C)C(=O)N3CCC[C@@H]3C(=O)N(C)CC(=O)N(C)[C@@H](C(C)C)C(=O)O[C@@H]2C)c2nc3c(C(=O)N[C@H]4C(=O)N[C@@H](C(C)C)C(=O)N5CCC[C@H]5C(=O)N(C)CC(=O)N(C)[C@H](C(C)C)C(=O)O[C@H]4C)c(N)c(=O)c(C)c-3oc2c1C | Not measurable | Not measurable | High and variable values | High and variable values |  |  |  |  | 
16 | Cc1c2oc3c(C)c(OC(=O)c4ccc5ccccc5c4)cc(C(=O)N[C@@H]4C(=O)N[C@H](C(C)C)C(=O)N5CCC[C@@H]5C(=O)N(C)CC(=O)N(C)[C@@H](C(C)C)C(=O)O[C@@H]4C)c3nc-2c(C(=O)N[C@H]2C(=O)N[C@@H](C(C)C)C(=O)N3CCC[C@H]3C(=O)N(C)CC(=O)N(C)[C@H](C(C)C)C(=O)O[C@H]2C)c(N)c1=O | Not measurable | Not measurable | High and variable values | High and variable values |  |  |  |  | 
17 | Cc1c2oc3c(C)c(OCc4ccc(Cl)cc4)cc(C(=O)N[C@@H]4C(=O)N[C@H](C(C)C)C(=O)N5CCC[C@@H]5C(=O)N(C)CC(=O)N(C)[C@@H](C(C)C)C(=O)O[C@@H]4C)c3nc-2c(C(=O)N[C@H]2C(=O)N[C@@H](C(C)C)C(=O)N3CCC[C@H]3C(=O)N(C)CC(=O)N(C)[C@H](C(C)C)C(=O)O[C@H]2C)c(N)c1=O | Not measurable |  | High and variable values | High and variable values |  |  |  |  | K app [12]: 100000 M⁻¹
18 | Cc1c2oc3c(C)ccc(C(=O)N[C@@H]4C(=O)N[C@H](C(C)C)C(=O)N5CCC[C@H]5C(=O)N(C)CC(=O)N(C)[C@@H](C(C)C)C(=O)O[C@@H]4C)c3nc-2c(C(=O)N[C@@H]2C(=O)N[C@H](C(C)C)C(=O)N3CCC[C@H]3C(=O)N(C)CC(=O)N(C)[C@@H](C(C)C)C(=O)O[C@@H]2C)c(NCCCCN)c1=O |  |  |  |  | 0.6 µg/mL (≈ 0.452 µM) | 109% | 1.8 mg/kg | 23 days | EC50 [13]: 346 nM; EC50 [14]: 3300 nM
